From ChEMBL document CHEMBL1125249, “Structure-affinity relationships of 12-sulfonyl derivatives of 5,8,8a,9,10,11,12,12a,13,13a-decahydro-6H-isoquino[2,1-g][1 ,6] naphthyridines at alpha-adrenoceptors” (J Med Chem, 1991)

What was measured:
[1] = biological target: T1, Adrenergic receptor alpha-2 (Rattus norvegicus, UniProt P22086+P19328+P22909); test: Binding affinity to alpha-2 adrenergic receptor determined by measurement of [3H]yohimbine displacement from rat cortical membrane
T1 sequence (P22086 whole entry): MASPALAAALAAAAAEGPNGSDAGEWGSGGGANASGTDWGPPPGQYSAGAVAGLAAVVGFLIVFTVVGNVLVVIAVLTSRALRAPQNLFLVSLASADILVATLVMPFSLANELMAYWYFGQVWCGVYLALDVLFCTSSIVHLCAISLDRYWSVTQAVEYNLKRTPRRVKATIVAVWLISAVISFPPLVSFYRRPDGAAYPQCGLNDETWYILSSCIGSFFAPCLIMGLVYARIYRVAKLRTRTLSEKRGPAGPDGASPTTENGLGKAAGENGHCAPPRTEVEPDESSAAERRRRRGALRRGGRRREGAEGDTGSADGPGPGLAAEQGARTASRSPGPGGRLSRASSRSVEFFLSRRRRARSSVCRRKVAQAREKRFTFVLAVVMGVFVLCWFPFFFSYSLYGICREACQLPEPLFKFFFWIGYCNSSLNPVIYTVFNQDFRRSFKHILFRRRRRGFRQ
T1 sequence (P19328 whole entry): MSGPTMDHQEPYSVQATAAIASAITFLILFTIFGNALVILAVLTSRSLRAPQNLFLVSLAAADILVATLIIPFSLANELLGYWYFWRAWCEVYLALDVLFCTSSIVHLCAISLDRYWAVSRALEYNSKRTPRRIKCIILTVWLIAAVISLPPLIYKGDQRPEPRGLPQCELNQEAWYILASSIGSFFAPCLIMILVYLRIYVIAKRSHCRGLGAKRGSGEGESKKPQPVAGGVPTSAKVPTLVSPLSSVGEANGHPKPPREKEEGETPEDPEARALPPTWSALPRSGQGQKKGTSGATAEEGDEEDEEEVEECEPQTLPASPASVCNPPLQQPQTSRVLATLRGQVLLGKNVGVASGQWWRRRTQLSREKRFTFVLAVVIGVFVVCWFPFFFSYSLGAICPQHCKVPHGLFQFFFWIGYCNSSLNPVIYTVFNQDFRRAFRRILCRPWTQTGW
T1 sequence (P22909 whole entry): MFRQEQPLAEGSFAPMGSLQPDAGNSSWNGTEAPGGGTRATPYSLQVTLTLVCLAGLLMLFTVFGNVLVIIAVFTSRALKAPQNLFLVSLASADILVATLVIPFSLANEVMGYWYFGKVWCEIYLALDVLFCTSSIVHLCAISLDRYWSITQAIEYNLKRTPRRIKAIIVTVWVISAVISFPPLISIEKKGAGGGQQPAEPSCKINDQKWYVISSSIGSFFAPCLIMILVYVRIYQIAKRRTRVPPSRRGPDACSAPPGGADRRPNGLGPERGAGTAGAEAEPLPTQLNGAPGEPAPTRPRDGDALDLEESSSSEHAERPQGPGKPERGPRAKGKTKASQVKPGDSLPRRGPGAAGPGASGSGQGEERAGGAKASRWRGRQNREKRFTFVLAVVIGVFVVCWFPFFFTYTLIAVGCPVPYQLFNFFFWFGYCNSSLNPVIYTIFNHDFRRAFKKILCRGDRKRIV

[2] = biological target: T2, Adrenergic receptor alpha-1 (Rattus norvegicus, UniProt P15823+P23944+P43140); test: Binding affinity to alpha-1 adrenergic receptor determined by measurement of [3H]prazosin displacement from rat cortical membrane
T2 sequence (P15823 whole entry): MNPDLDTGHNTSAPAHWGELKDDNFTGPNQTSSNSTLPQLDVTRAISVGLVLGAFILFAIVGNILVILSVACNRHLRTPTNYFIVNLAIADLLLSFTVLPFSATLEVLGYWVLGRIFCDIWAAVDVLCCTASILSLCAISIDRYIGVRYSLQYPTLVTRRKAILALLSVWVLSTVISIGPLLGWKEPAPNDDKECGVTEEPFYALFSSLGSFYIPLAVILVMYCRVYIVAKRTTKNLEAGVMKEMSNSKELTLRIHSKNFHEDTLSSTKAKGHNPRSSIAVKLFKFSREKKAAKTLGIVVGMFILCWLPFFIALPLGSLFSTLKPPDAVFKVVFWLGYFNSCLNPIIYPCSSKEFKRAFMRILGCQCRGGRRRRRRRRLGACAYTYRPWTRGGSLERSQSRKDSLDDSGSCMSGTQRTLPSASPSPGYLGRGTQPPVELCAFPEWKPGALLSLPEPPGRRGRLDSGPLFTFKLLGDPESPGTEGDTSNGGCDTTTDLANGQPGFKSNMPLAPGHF
T2 sequence (P23944 whole entry): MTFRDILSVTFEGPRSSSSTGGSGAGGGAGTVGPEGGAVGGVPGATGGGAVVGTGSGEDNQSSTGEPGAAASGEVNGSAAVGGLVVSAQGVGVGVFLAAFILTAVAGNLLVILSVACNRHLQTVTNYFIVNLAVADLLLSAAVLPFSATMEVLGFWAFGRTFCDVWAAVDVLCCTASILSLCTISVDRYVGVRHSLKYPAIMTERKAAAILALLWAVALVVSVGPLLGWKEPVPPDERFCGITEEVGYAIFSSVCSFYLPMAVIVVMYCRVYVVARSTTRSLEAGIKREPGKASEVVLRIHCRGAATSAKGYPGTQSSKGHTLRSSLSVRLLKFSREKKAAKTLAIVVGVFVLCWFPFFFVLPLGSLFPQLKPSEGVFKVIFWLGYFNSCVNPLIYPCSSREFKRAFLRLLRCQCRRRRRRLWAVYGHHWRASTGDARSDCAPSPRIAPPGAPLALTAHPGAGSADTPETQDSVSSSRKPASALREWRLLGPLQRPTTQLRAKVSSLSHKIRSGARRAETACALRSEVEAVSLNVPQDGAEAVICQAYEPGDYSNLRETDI
T2 sequence (P43140 whole entry): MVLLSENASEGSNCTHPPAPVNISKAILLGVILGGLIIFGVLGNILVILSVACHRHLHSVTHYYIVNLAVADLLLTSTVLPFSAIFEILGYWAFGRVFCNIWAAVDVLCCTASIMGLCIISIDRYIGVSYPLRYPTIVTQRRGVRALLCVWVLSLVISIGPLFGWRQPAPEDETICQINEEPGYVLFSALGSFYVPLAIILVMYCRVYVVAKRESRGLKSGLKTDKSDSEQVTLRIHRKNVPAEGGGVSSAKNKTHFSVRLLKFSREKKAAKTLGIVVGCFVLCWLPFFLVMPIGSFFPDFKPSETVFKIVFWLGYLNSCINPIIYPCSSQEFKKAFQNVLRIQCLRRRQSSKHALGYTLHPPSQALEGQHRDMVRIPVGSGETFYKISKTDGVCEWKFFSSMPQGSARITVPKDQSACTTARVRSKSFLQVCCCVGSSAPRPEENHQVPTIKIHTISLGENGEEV
In short: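 Male Sprague-Dawley rat (150-200 g) cerebral cortex membranes, washed in 50 mM Tris-HCl/0.5 mM EDTA pH 7.4. 250 µg membrane protein incubated with 0.5 nM [3H]prazosin for 30 min at 25 °C in a 0.5 mL volume. Nonspecific binding defined by 10 µM phentolamine. IC50 estimated graphically; Ki calculated by Cheng-Prusoff.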

Row | Compound | Log Ki [1] | Log Ki [2]
1 | COc1cc2c(cc1OC)[C@@H]1C[C@H]3[C@H](CCCN3S(=O)(=O)CC(C)C)CN1CC2 | -8.1 | -4.46
2 | CS(=O)(=O)N1CCC[C@H]2CN3CCc4cc5c(cc4[C@@H]3C[C@H]21)OCO5 | -7.24 | -5.95
3 | CCCCS(=O)(=O)N1CCC[C@H]2CN3CCc4ccccc4[C@@H]3C[C@@H]21 | -7.42 | -5.3
4 | COc1ccc2c(c1)CCN1C[C@H]3CCCN(S(=O)(=O)CCl)[C@@H]3C[C@@H]21 | -8.95 | -5.13
5 | COc1ccc2c(c1)CCN1C[C@@H]3CCCN(S(C)(=O)=O)[C@@H]3C[C@@H]21 | -6.88 | -4.85
6 | CS(=O)(=O)N1CCC[C@@H]2CN3CCc4cc(O)ccc4[C@@H]3C[C@@H]21 | -8.2 | -5.27
7 | COc1cc2c(cc1Br)[C@@H]1C[C@@H]3[C@H](CCCN3S(C)(=O)=O)CN1CC2 | -8.3 | -5.25
8 | CS(=O)(=O)N1CCC[C@H]2CN3CCc4ccccc4[C@@H]3C[C@H]21 | -5.96 | -5.58
9 | CS(=O)(=O)N1CCC[C@@H]2CN(CCc3ccccc3)CC[C@@H]21 | -6.12 | -5.51
10 | O=S(=O)(c1ccc(Cl)cc1)N1CCC[C@@H]2CN3CCc4ccccc4[C@@H]3C[C@@H]21 | -8.3 | -5.19
11 | CS(=O)(=O)N1CCC[C@@H]2CN3CCc4ccc(F)cc4[C@@H]3C[C@@H]21 | -8.04 | -5.21
12 | COc1cc2c(cc1OC)[C@@H]1C[C@H]3[C@H](CCCN3S(C)(=O)=O)CN1C(C)C2 (stereo partly drawn) | -7.08 | -4.93
13 | COc1ccc2c(c1)CCN1C[C@H]3CCCN(S(N)(=O)=O)[C@H]3C[C@@H]21 | -8.43 | -4.92
14 | CCCCS(=O)(=O)N1CCC[C@H]2CN3CCc4ccccc4[C@@H]3C[C@H]21 | -5.82 | -5.76
15 | O=S(=O)(c1ccc(F)cc1)N1CCC[C@@H]2CN3CCc4ccccc4[C@@H]3C[C@@H]21 | -8.69 | -5.38
16 | COc1ccc2c(c1)CCN1C[C@H]3CCCN(S(=O)(=O)N(C)C)[C@H]3C[C@@H]21 | -8.66 | -5.25

Next, values leading:

Row | Log Ki [1] | Log Ki [2] | Compound
17 | -7.84 | -5.2 | COc1ccc2c(c1)CCN1C[C@@H]3CCCN(S(C)(=O)=O)[C@H]3C[C@@H]21
18 | -6.4 | -5.06 | CS(=O)(=O)N1CCC[C@H]2[C@H]3c4cc5c(cc4CCN3CC[C@@H]21)OCO5
19 | -8.74 | -6.03 | CN(C)S(=O)(=O)N1CCC[C@@H]2CN3CCc4ccccc4[C@@H]3C[C@@H]21
20 | -7.37 | -5.63 | COc1ccc(OC)c2c1CCN1C[C@H]3CCCN(S(C)(=O)=O)[C@H]3C[C@@H]21
21 | -7.56 | -5.65 | CS(=O)(=O)N1CCC[C@H]2CN3CCc4cc5c(cc4[C@@H]3C[C@@H]21)OCO5
22 | -6.26 | -5.15 | CS(=O)(=O)N1CCC[C@H]2CN3CCc4c([nH]c5ccccc45)[C@@H]3C[C@H]21
23 | -7.78 | -4.8 | CS(=O)(=O)N1CCC[C@@H]2CN3CCc4c([nH]c5ccccc45)[C@@H]3C[C@@H]21
24 | -9.15 | -4.89 | Cc1ccc2c(c1)CCN1C[C@H]3CCCN(S(C)(=O)=O)[C@H]3C[C@@H]21
25 | -8.82 | -5.13 | COc1ccc2c(c1)CCN1C[C@H]3CCCN(S(=O)(=O)Cc4ccccc4)[C@@H]3C[C@@H]21
26 | -5.38 | -4.82 | CN1C[C@H]2CCCN(S(C)(=O)=O)[C@H]2C[C@H]1c1ccc2c(c1)OCO2
27 | -6.13 | -5.55 | CN1C[C@@H]2CCCN(S(C)(=O)=O)[C@@H]2C[C@H]1c1ccc2c(c1)OCO2
28 | -6.4 | -5.2 | CS(=O)(=O)N1CC[C@H]2C[C@H]3c4ccccc4CCN3C[C@H]2C1
29 | -8.04 | -5.7 | CC(C)CS(=O)(=O)N(C)[C@@H]1CCN2CCc3ccccc3[C@@H]2C1
30 | -7.54 | -5.8 | CS(=O)(=O)N1CC[C@@H]2CN3CCc4ccccc4[C@@H]3C[C@@H]2C1
31 | -8.82 | -5.33 | C=CS(=O)(=O)N1CCC[C@@H]2CN3CCc4cc(OC)ccc4[C@@H]3C[C@@H]21
32 | -7.78 | -5.26 | COc1ccc2c(c1)CCN1C[C@H]3CCCN(S(=O)(=O)NC(C)(C)C)[C@H]3C[C@@H]21
33 | -8.66 | -5.33 | Nc1ccc(S(=O)(=O)N2CCC[C@@H]3CN4CCc5ccccc5[C@@H]4C[C@@H]32)cc1
34 | -8.83 | -5.01 | COc1ccc2c(c1)CCN1C[C@H]3CCCN(S(=O)(=O)c4cccs4)[C@@H]3C[C@@H]21
